Assay outcomes deposited in PubChem by Sanford-Burnham Center for Chemical Genomics.
FLuc act counter = firefly luciferase counter-screen for stimulation assays; activation factor at 10 µM; ATPlite luciferase biochemical, luminescence, 10 min; 0 = ATP-free wells, 1 = DMSO control; 200,000 tested, under 10 active; AID 1027;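 active = luciferase activation factor, scaled between plate controls, of at least 2 with compound at 10 µM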
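System: Luciferase/luciferin detection reagent, cell-free biochemical luciferase assay | Medium: PBS buffer for ATP | Dosing: Test compounds dosed from 2 mM stocks in 100% DMSO | Timing: 10 min at ambient temperature | Signal: Luminescence measurement of luciferase light output | Evaluation: Luciferase activation, seen as luminescence increase over controls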
TRAIL sens C8 = caspase-8 TRAIL sensitization; NB7+C8 cells + TRAIL, ATPlite viability luminescence; 360,000 tested, 1% active; AID 624354; inhibition (viability loss, TRAIL sensitization), % at 10 µM;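 active = compounds causing at least 50% loss of cell viability in the single-dose screen, relative to plate controls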
PPC-1+TRAIL kill = compounds killing PPC-1 cancer cells with TRAIL present (potentiator screen, no TRAIL-free arm); cell killing (% activity), % at 4 µM or 5 µM; 220,000 tested, 0.41% active; AID 1443; PPC-1 cells + TRAIL, ATPLite viability luminescence;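 active = cell killing above 50% in the first pass at 4 µM, then a duplicate retest at 5 µM averaging 50% or more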;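 note: plate controls were cells with TRAIL plus DMSO for no effect and medium-only wells lacking cells for full effect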
FLuc inh counter = counter-screen for luciferase assay inhibitors: firefly luciferase inhibition; P08659; ATPLite firefly luciferase biochemical luminescence, 10 min; inhibition, % at 10 µM; 200,000 tested, 1.5% active; AID 1006;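 active = inhibition above about 50% when tested at 10 µM, limit read from the data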
An asterisk follows results filed as active; . = no result given. Hits are enriched below; roughly 1.5% of the tested compounds scored in any of these assays.

SMILES	FLuc act counter	TRAIL sens C8	PPC-1+TRAIL kill	FLuc inh counter
CN(C)C(=O)Oc1c(Cl)cc(Cl)c2ccccc12	1	-5.6	18.3	0.1
O=C1NCN(c2ccccc2)C12CCN(C(c1ccccc1OC(F)(F)F)c1nnnn1C1CCCC1)CC2 (stereo not given)	.	8.6	.	.
O=C1CC2OCC=C3CN4CCC56c7ccccc7N1C5C2C3CC46O (stereo not given)	.	-6.8	.	.
CC1=CC2OC3CC4OC(=O)C=CC=CC(C(C)O)OCC(O)C(C)CC(=O)OCC2(CC1O)C4(C)C31CO1 (stereo not given)	.	69.0*	.	.
CC(=O)C1CCC2(O)C3CCC4=CC(=O)CCC4(C)C3CCC12C (stereo not given)	.	-11.7	.	.
CN(C)C(=O)Oc1cccc(-c2cn3cc(Cl)ccc3n2)c1	0.3	42.9	39.7	74.7*
COc1cc(C=C2C(=O)NC(=O)NC2=O)ccc1OCc1ccc([N+](=O)[O-])cc1	0.5	-1.1	4.5	52.3*
CC(C)[C@H]1C(=O)O[C@H](C(C)C)C(=O)N(C)[C@@H](C(C)C)C(=O)O[C@H](C(C)C)C(=O)N(C)[C@@H](C(C)C)C(=O)O[C@H](C(C)C)C(=O)N1C	1.1	52.9*	48.2	-12.1
C[C@@H]1C[C@@H]([C@H](O)CC2CC(=O)NC(=O)C2)C(=O)[C@@H](C)C1	.	30.4	.	.
CC1=C(C)CN2CC(C#N)=C(N)C2C1 (stereo not given)	.	-9.4	.	.
C[C@@H]1O[C@@H](O[C@@H]2C=C3CC[C@@H]4C(CC[C@]5(C)[C@@H](c6ccc(=O)oc6)CC[C@]45O)[C@@]3(C)CC2)[C@H](O)[C@H](O)[C@H]1O (stereo not given in full)	.	75.8*	.	.
Cc1ccc(NC(=O)CN2C(=O)CN=C(c3ccccc3)c3cc(Cl)ccc32)cc1	1	57.0*	9.8	3.6
O=C(NCC1=C(c2ccc3ccccc3c2)C[C@@H]2CC[C@H]1N2Cc1ccco1)c1nccs1	.	23.8	.	.
CC12C=CC(=O)C=C1CC(O)C1C2CCC2(C)C1CCC2(C)O (stereo not given)	.	3.7	.	.
CN(C)C(=O)Oc1ccc(-c2cn3cc(C(F)(F)F)ccc3n2)cc1	0.5	37.0	46.4	53.9*
Oc1ccc(-[n+]2c(-c3ccccc3)cc(-c3ccccc3)cc2-c2ccccc2)cc1	.	64.8*	.	.
C[C@]12C[C@H](O)[C@@H](O)C[C@@H]1CC[C@@H]1[C@@H]2CC[C@]2(C)C(=O)CC[C@@H]12	.	-2.5	.	.
Nc1ncnc2c1ccn2[C@@H]1O[C@H](CO)[C@@H](O)[C@H]1O	.	88.0*	.	.
CC(=O)OC(C)(C)/C=C/C(=O)C(C)(O)C1C(O)CC2(C)C3CC=C4C(CC(O)C(=O)C4(C)C)C3(C)C(=O)CC12C (stereo not given)	.	32.3	.	.
CC(C)CCn1c(=O)c(C(=O)Nc2ccccc2S(N)(=O)=O)c(O)c2ccccc21	1	52.5*	11.8	-2.4
CC(=O)OC1(C)CC(C)C(=O)C(C(O)CC2CC(=O)NC(=O)C2)C1 (stereo not given)	.	73.7*	.	.
Nc1cc(C(=O)Nc2ccccc2F)ccc1N1CC2CC(C1)c1cccc(=O)n1C2 (stereo not given)	.	0.8	.	.
Cc1cccc(C)c1-n1nnnc1C(CCc1ccccc1)N1CCC(n2c(=O)[nH]c3ccccc32)CC1 (stereo not given)	.	81.8*	.	.
O=c1c2ccccc2nc(-c2ccccc2Cl)n1-c1cccc(O)c1	.	5.4	.	.
O=C([O-])c1ccc(-[n+]2c(-c3ccccc3)cc(-c3ccccc3)cc2-c2ccccc2)cc1	.	0.5	.	.
SMILES	FLuc act counter	TRAIL sens C8	PPC-1+TRAIL kill	FLuc inh counter
O=C1NC(=O)C(=Cc2ccc(Oc3ccc([N+](=O)[O-])cc3)cc2)C(=O)N1	1	-14.2	-2.0	-1.7
CC(=O)OC(C)(C)/C=C/C(=O)C(C)(O)C1[C@H](O)C[C@@]2(C)C3CC=C4C(CC[C@@H](O)C4(C)C)[C@]3(CO)C(=O)C[C@]12C (stereo not given in full)	.	53.1*	.	.
Clc1ccc(C[n+]2c(-c3ccccc3)cc(-c3ccccc3)cc2-c2ccccc2)cc1	.	68.9*	.	.
COc1cccc(C(c2nnnn2Cc2ccccc2)N2CCC3(CC2)C(=O)NCN3c2ccccc2)c1OC (stereo not given)	.	1.0	.	.
Fc1cccc(-c2ccc3c(c2)CNCc2cnnn2-3)c1	.	-0.4	.	.
CC(=O)OC1CC(OC2C(O)CC(OC3C(O)CC(OC4CCC5(C)C(CCC6C5CCC5(C)C(C7=CC(=O)OC7)CCC65O)C4)OC3C)OC2C)OC(C)C1OC1OC(CO)C(O)C(O)C1O (stereo not given)	.	65.8*	.	.
